This note sets out measurements from ChEMBL document CHEMBL4513216, “Probing the Open Global Health Chemical Diversity Library for Multistage-Active Starting Points for Next-Generation Antimalarials” (ACS Infect Dis, 2020).

SMILES strings stand for the structures.

The nature of this series: Toxicity liver stage against HepG2, at 10uM. Also noted: test concentration 10 uM, cell line HepG2-A16-CD81EGFP. In kind it is cell-based. Particulars: human, HepG2-A16-CD81EGFP cells; read-out: INHIBITION
The gist of the method: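 Uninfected HepG2-A16-CD81EGFP cells, 3 × 10^3 per well, 1536-well, plated on prespotted compound at 10 μM final, parasite-free screening media added to match infected plates; puromycin 10 μM positive, DMSO 0.5% negative; run in parallel with 48 h PbLuc assay at 37 °C, 5% CO2; viability by CellTiter-Glo luminescence, normalized to controls.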
In the case of `CN1C(=O)CC(C(=O)O)C12CCN(c1ccc3cccc(Cl)c3n1)CC2` (stereo unspecified), the cytotoxicity at 10 µM came out at 2.1%.
Turning to `COC(=O)CS(=O)(=O)CCC(=O)N1CCCC1c1ccsc1` (stereo unspecified), the cytotoxicity at 10 µM was -16.5%.
`CCc1nnc(CNC(=O)CCCN2CCCCC2)s1`: the cytotoxicity at 10 µM was -15.4%.
On to `O=C(CN(C1=NCCCC1)c1ccccc1)c1ccccc1`, for which the cytotoxicity at 10 µM was -0.239%.
As to `O=C(CCCc1ccccn1)N1CCC(n2cccc2)CC1`, the cytotoxicity at 10 µM came out at 4.59%.
The same measure for `CCOCC1CN(C(=O)c2ccncn2)Cc2cnn(CC)c21` (stereo unspecified): -68.3%.
Consider `c1cc(-c2c[nH]c([C@@H]3COCCN3C3CCCCC3)n2)ccn1`, for which the cytotoxicity at 10 µM is 7.66%.
Regarding `CC(NC(=O)Nc1cccnc1N1CCOCC1)c1ccccn1` (stereo unspecified), the cytotoxicity at 10 µM is 0.456%.
Turning to `CC(NC(=O)NCc1ccccn1)c1ccc2c(c1)CCC(=O)N2` (stereo unspecified), the cytotoxicity at 10 µM was determined as 7.47%.
Turning to `CS(=O)(=O)c1ccc(CNC(=O)N2CCC(CO)CC2)cc1`, the cytotoxicity at 10 µM was -11.6%.
The same measure for `Cc1nc(-c2ccc(C(=O)O)cc2)cc(C2CCCN(C(C)C)C2)n1` (stereo unspecified): -10.2%.
As for `CN(C)Cc1ccnc(NS(=O)(=O)Cc2cccc(F)c2)c1`, the cytotoxicity at 10 µM worked out at 1.76%.
The result for `OC1CCN(c2cnnc3ccccc23)CC1` reads -0.561%.
Consider `CC(C)N(C)S(=O)(=O)N(C)Cc1ccc2c(c1)OCCO2`, for which the cytotoxicity at 10 µM was -2.84%.
The same measure for `Cc1cc(NCC(=O)N(C)CC(F)(F)F)c(C(N)=O)cc1F`: -2.91%; for `CCc1c(C)sc2nc3n(CCN4CCOCC4)nc(SC)n3c(=O)c12`: 1.09%.
The result for `CN(C)C(C(=O)NCCS(=O)(=O)N(C)C)c1cccc(F)c1` (stereo unspecified) reads 2.73%.
The result for `CCc1cc(N2CCC(F)(F)CC2)n2nc(C)c(C)c2n1` reads -6.42%.
`CCc1n[nH]c(C2CN(C(=O)c3cc(C4CC4)on3)CCO2)n1` (stereo unspecified): the cytotoxicity at 10 µM was -6.43%.
The result for `O=C(c1ccccc1)N1C[C@H]2CCC[C@@]2(COCc2ccncc2)C1` reads 1.59%.
In the case of `Cc1cnc(N2CCC3(CC2)CN(c2ccsc2)C(=O)CO3)nc1`, the cytotoxicity at 10 µM amounted to 7.34%.
The same measure for `COc1cc(C(=O)NCCCc2ccccc2)on1`: -2.1%; for `Cn1ccnc1SCCNC(=O)Cn1cnc2ccccc2c1=O`: -20.7%.
The same measure for `CCCNCc1ccc(-c2cc(N)nc3[nH]ccc23)cc1`: 19.8%; for `CC(C)CN1CCC2(COCc3cnc(-c4ccccc4)nc32)C1` (stereo unspecified): -103%.
The result for `Cc1noc(CN(C)CC2CCCN(CCc3ccc(Cl)cc3)C2)n1` (stereo unspecified) reads 3.76%; that for `NS(=O)(=O)Cc1cccc(C(=O)N2CCCC(n3cccn3)C2)c1` (stereo unspecified), 1.25%; that for `O=C(NCc1ccc(Cl)cc1)C1CCCN(c2ccc3nncn3n2)C1` (stereo unspecified), 6.44%.
Consider `COc1ccc(Cl)cc1-n1c(COC(C)C)n[nH]c1=O`, for which the cytotoxicity at 10 µM is -7.5%.
For the compound `NC(=O)C1CCCN(C(=O)c2ccc(-n3ccnc3)cc2)C1` (stereo unspecified), the cytotoxicity at 10 µM is -4.4%.
The same measure for `CCC(CNC(=O)Cn1ccnc1)Oc1cccc(F)c1` (stereo unspecified): -45.8%.
The result for `COCC1CC2(CCN(Cc3ccccn3)CC2)CN1C(C)C` (stereo unspecified) reads -7.16%; that for `Cc1c(C[S+](C)[O-])cccc1NC(=O)c1cc(Cl)ccn1` (stereo unspecified), 9.41%.
Take `O=S(=O)(NCC1CCN(CCN2CCOCC2)C1)c1ccccc1F` (stereo unspecified): the cytotoxicity at 10 µM was -57.9%.
The result for `O=C(CCC1CCCCC1)NS(=O)(=O)CC1CC1` reads -9.69%; that for `O=C(c1ccnnc1)N1CCc2onc(Cn3cccn3)c2C1`, 0.529%.
The same measure for `O=C(c1cccc(O)c1)N1CCC2(CCN2c2ncccn2)C1` (stereo unspecified): -139%; for `COC1CCN(CCNC(=O)NCC(C)c2cccc(C)c2)CC1` (stereo unspecified): -4.47%.
With `Cc1cc(CNC(=O)N2CCc3ccccc32)on1`, the cytotoxicity at 10 µM was -3.57%.
Turning to `CN1CCCN(CC(CC(=O)Nc2ccc(Cl)cc2)C(=O)O)CC1` (stereo unspecified), the cytotoxicity at 10 µM was -5.4%.
The same measure for `O=C(Cc1c(F)cccc1Cl)Nc1cccc(N2CCCC2)c1`: -117%; for `CCC(Cn1ccnc1)n1cnc2scc(C)c2c1=O` (stereo unspecified): 10.7%; for `Cc1noc(C)c1-c1cnc(CC2CCN(C(=O)c3cc[nH]n3)C2)cn1` (stereo unspecified): 3.6%.
The result for `CNC(=O)c1cccnc1N1CCN(Cc2ccccc2)C(CCO)C1` (stereo unspecified) reads -6.03%.
For `COCCOc1ncccc1C(=O)Nc1ccc(-n2cncn2)c(F)c1`, the cytotoxicity at 10 µM is -0.138%.
The same measure for `O[C@]1(c2ccccn2)CC[C@@H]2CN(Cc3cccc4ncccc34)C[C@@H]21`: -2.09%; for `Cc1noc([C@@H]2C[C@H]3CN(C(=O)C4CCN(C)CC4)C[C@H]3O2)n1`: -71.2%.
The result for `O=C(c1ccncc1Cl)N1CCN(Cc2ccco2)C(CCO)C1` (stereo unspecified) reads -9.84%; that for `CCN(Cc1cccc(-c2ccncc2)c1)S(N)(=O)=O`, -12.6%; that for `O=C([C@H]1C[C@H]2OCC[C@H]2N(C(=O)c2ccncc2)C1)N1CCCCO1`, -6.77%.
The result for `CCN1CCC2(CC1)CC(NC(=O)c1c[nH]cn1)c1ccccc1O2` (stereo unspecified) reads -103%; that for `O=C(NC1CCC1)[C@H]1C[C@H]2CN(CC3CC3)C[C@@H]1O2`, 7.55%.
As to `CSCCNC(=O)c1ccc(OC2CCN(CC(C)(C)C)CC2)c(Cl)c1`, the cytotoxicity at 10 µM was -10.9%.
The same measure for `COC1COC2(CCN(Cc3ccccc3Cl)CC2)C1` (stereo unspecified): -14.1%; for `CC(NC(=O)NCC1(c2ccccc2)CCC1)c1nncn1C` (stereo unspecified): -10.4%.
The same measure for `N[C@H]1CN(C(=O)c2ccc3[nH]c(CO)nc3c2)C[C@@H]1c1ccccc1`: -1.82%; for `CC(C)N(C(=O)CN(C)C1CCc2ccccc21)C(C)C` (stereo unspecified): -9.3%.
The result for `COC1CCCN(C(=O)NCc2ccc(C(=O)N(C)C(C)C)cc2)C1` (stereo unspecified) reads -24.8%; that for `Cn1ccc(CN2CCC3(CC2)CC(Nc2cnccn2)CO3)n1` (stereo unspecified), -2.66%; that for `O=C(c1cc(COc2ccc3c(c2)OCO3)[nH]n1)N1CCCO1`, -1.59%.
On to `CNc1cncc(C2CCCN2S(=O)(=O)c2ccc(F)cc2)n1` (stereo unspecified), for which the cytotoxicity at 10 µM is -3.21%.
The same measure for `O=C1COc2ccc(C(=O)NS(=O)(=O)c3cc(F)ccc3F)cc2N1`: -4.92%.
The result for `C/C=C(\C)CN1C[C@H](NC(=O)c2cnc(O)cn2)C[C@H]1C(=O)NCC` reads 7.31%; that for `CN(C1CCN(c2ccccn2)CC1)S(=O)(=O)N1CCOCC1`, -5.23%.
The same measure for `Cc1nc(NC(=O)C2(C)CN(C)CCO2)sc1C` (stereo unspecified): 2.44%; for `CC(C)(C)CC1CCCN1Cc1nc(-c2ccco2)no1` (stereo unspecified): 4.11%; for `O=C(c1ccsc1)N1CCC(c2nnc(C3CC3)o2)CC1`: 12.3%.
Consider `CC(C)c1nc(C2CCCN(C(=O)CCCn3ccnc3)C2)no1` (stereo unspecified), for which the cytotoxicity at 10 µM is -17.2%.
The same measure for `Cc1ncc(-c2ccnc(N3CCCCCC3)n2)c(-c2cccnc2)n1`: 6.21%; for `CCCn1cc2nc(N3CCCC3)[nH]cc-2c1=O`: 2.13%.
Take `Cc1cccc(-c2nc(CNC3CCc4ncnn4C3)no2)c1` (stereo unspecified): the cytotoxicity at 10 µM is -2.09%.
The same measure for `CN(Cc1ccccn1)C(=O)c1nn(C)c2c1CCN(CC1CC1)C2`: -1.68%; for `CC(C)(C)OC(=O)NC(C)(C(N)=O)c1cccc(Cl)c1` (stereo unspecified): 18.3%; for `Cc1ccc(NC2CCN(C(=O)Cc3c(C)noc3C)CC2)nn1`: -8.13%.
The same measure for `COc1cccc(N2CCN(C(=O)[C@H](O)C3CCCCC3)CC2=O)c1`: -14.1%; for `COc1cccc2c(=O)n(C3CCCNC3)cnc12` (stereo unspecified): -42.4%; for `O=C(Nc1cc(F)ccc1OCC1CCCO1)N1CCSCC1` (stereo unspecified): -1.79%.
Consider `O=C(NCCOc1ccc2c(c1)OCO2)C1CC(=O)N(CC2CC2)C1` (stereo unspecified), for which the cytotoxicity at 10 µM was -6.63%.
The result for `COc1ccc(CNC(Cn2cncn2)c2ccccc2)cc1O` (stereo unspecified) reads -6.74%; that for `Cc1noc(C)c1CN1C[C@@H]2CN(C(=O)c3cnccn3)C[C@@H]2C1`, -1.86%.
For `COc1cccc(CN(C)C(=O)c2ccc(NC(C)=O)s2)c1OC`, the cytotoxicity at 10 µM was 0.23%.
The result for `CN(Cc1cn2c(n1)CN(C(=O)c1cccn1C)CC2)Cc1ccco1` reads 2.75%; that for `CCn1nc(C)cc1C(=O)Nc1cc(F)ccc1OCC1CCCO1` (stereo unspecified), 2.89%.
The result for `Cc1nc(N(C)C)nc(C)c1NS(=O)(=O)c1ccc(F)cc1F` reads -3.58%; that for `NS(=O)(=O)CCNC(=O)c1nnn(-c2ccc(F)cc2)c1C1CC1`, -14.3%.
The result for `CNS(=O)(=O)c1ccc(CNC(=O)C2CN(C)CCO2)cc1` (stereo unspecified) reads -14.1%; that for `CCOCC(=O)Nc1nccn1Cc1ccc(Br)cc1`, -44.8%; that for `COc1cc(NC2CCS(=O)(=O)CC2)ncn1`, -3.71%.
As to `CC(C)n1ccnc1CN1CCCN(C(=O)COC2CCCC2)CC1`, the cytotoxicity at 10 µM is -0.602%.
The same measure for `O=C(c1ccc(F)cc1)N1CC[C@H]2[C@H]1CCN2CC1CC1`: -1.92%; for `c1cc(CCNc2ncc(-c3cnccn3)c(C3CC3)n2)ccn1`: 13.5%.
The same measure for `CCNC(=O)N(CCCO)C1CCCc2ccccc21` (stereo unspecified): -11%; for `COc1ccccc1OC1(C(=O)O)CCN(c2cc(C)nc(C)c2)CC1`: 2.65%; for `CCCC(NC(=O)c1cc(C)n(C2CC2)c1C)c1nnn[nH]1` (stereo unspecified): -10.1%.
The result for `CC(C)OCCCNC(=O)CS(=O)(=O)Cc1ccc(Cl)c(Cl)c1` reads -9.7%; that for `Cc1ccc(C(C(=O)NCCc2nc(C)cc(C)n2)N(C)C)cc1` (stereo unspecified), -1.3%.
